From PubChem BioAssay
The entries come from a sample that favours hits as a whole.
CHOP inhibitor: CHOP inhibition in unfolded protein response; CHO-K1 CHOP-promoter luciferase, tunicamycin-induced, 15-18 h; inhibition, % at 10 µM; actives 3.8% (n = 220,000); AID 2732;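 active = compounds that reduced the stress-induced luciferase reporter signal by more than about 70% of percent inhibition, limit read from the data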
XBP1 UPR activ: activators of adaptive arm of unfolded protein response (XBP1). CHO-XBP1 luciferase reporter, IRE1-XBP1 UPR activation, luminescence; percent of tunicamycin response, DMSO as zero. activation, % at 20 µM. actives 0.33% (n = 330,000). AID 463104;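 active = versus positive control, 20 µM dose yields 30% or more activation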
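incubation = overnight seeding at 37 °C, 6 h compound treatment at 37 °C | assay system = CHO-XBP1 cells stably carrying IRE1-XBP1-driven luciferase reporter | input = 1000 cells per well | detection = luciferase luminescence | dosing = single point, 20 µM final compound, 1% DMSO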
UCH37 inh: inhibitors of human deubiquitinating enzyme UCH37; inhibition, % (concentration not given with the values); Q9Y5K5; actives 0.33% (n = 330,000); purified proteasome/UCH37, Ub-AMC cleavage fluorescence;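 active = mean inhibition over replicate wells above about 20%, limit read from the data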
Target sequence (Q9Y5K5 whole entry, looked up): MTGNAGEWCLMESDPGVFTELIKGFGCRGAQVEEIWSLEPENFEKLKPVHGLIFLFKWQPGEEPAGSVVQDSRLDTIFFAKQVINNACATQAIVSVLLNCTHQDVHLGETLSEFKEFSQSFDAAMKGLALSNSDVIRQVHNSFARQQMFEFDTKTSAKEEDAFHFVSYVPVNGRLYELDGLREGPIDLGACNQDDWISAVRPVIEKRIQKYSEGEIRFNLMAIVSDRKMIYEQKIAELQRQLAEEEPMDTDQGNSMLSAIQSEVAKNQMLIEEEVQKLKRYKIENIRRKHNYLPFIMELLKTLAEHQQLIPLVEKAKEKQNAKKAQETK
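Assay system: Proteasome-bound UCH37. Buffer or medium: pH 7.4 Tris-HCl (50 mM) with ovalbumin, ATP-MgCl2, DTT. Incubation: 30 min preincubation with enzyme, 25 min cleavage at room temperature. Measured by: fluorescence, ex 355 nm, em 460 nm. Read-out basis: percent inhibition. Control set: wells without proteasome as full block, compound-free enzyme plus substrate as uninhibited.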
CHOP UPR activ: apoptotic UPR (CHOP) activation; CHO-CHOP luciferase reporter, luminescence; percent of tunicamycin response over DMSO baseline; activation, % at 10 µM; actives 0.34% (n = 330,000); AID 449763;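 active = at 10 µM dose, activation of 40% or more, normalized to positive control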
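System: CHO CHOP reporter cells. Amount: 500 cells per well. Buffer or medium: F12 medium, 10% FBS. Compound dosing: one dose, 10 µM in 0.5% DMSO. Incubation: 6 h compound exposure at 37 °C after overnight seeding. Technique: Steady-Glo luciferase luminescence. Benchmarks: tunicamycin and DMSO controls.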
CTSL1 counter: blocks F. hepatica cathepsin L1 in PFM18AAP counter-screen; recombinant F. hepatica cathepsin L1, Z-Leu-Arg-MCA fluorescence; inhibition, % at 5.96 µM; actives 0.49% (n = 300,000);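 active = inhibition above the mean of all tested compounds plus 3 SD, set per screening campaign, cut at about 17% in these data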
Hits are given with their value; . = inactive; / = no result given; ! = not active in a repeat.

SMILES	CHOP inhibitor	XBP1 UPR activ	UCH37 inh	CHOP UPR activ	CTSL1 counter
CCCCc1oc2ccccc2c1C(=O)c1cc(I)c(OCCN(CC)CC)c(I)c1	86!	.	.	.	.
Cc1nn(-c2ccccc2)c(C)c1/C=N/NC(=O)c1cc(-c2ccc(Br)s2)[nH]n1	70	.	/	.	.
O=C1C2C3C=CC(C3)C2C(=O)N1c1ccc2ccccc2n1 (stereo not drawn)	.	.	32	.	.
COC(=O)c1ccc2nc(Nc3nc4c(F)cc(F)cc4s3)sc2c1	92.5	.	.	.	.
Cc1sc(NC(=O)CSc2nnnn2C)c(C#N)c1C	.	.	.	.	.
CCn1c(C)cc(/C=C2/NC(=O)N(Cc3ccccc3F)C2=O)c1C	.	.	.	.	.
COc1ccccc1/C=C/C=NNC(=O)CCn1nnc2ccccc21	/	/	.	/	/
Cc1nn(Cc2c(Cl)cccc2Cl)c(Cl)c1/C=C/C(=O)OCC(=O)NCC(F)(F)F	75.2	.	.	.	.
CC(C)c1ccc(NC(=O)C(=O)C2C(=O)Nc3ccccc32)cc1 (stereo not drawn)	74	.	.	.	.
CCC(C)Sc1nc2c(c(=O)[nH]1)C(c1cccs1)C1=C(CCCC1=O)N2 (stereo not drawn)	82	.	.	.	.
CN(C)C=NC(=S)Nc1ccc(Cl)c(Cl)c1	/	/	.	/	/
O=C(Nc1ccc(NC(=O)c2ccccc2O)cc1)Nc1ccc(F)cc1F	71	.	.	.	.
Cc1ccc(/C=C2\SC(=S)N(NS(=O)(=O)c3ccc(C)cc3)C2=O)cc1	/	.	.	.	.
CC1(C)C2CC=C(C=NNC(=O)c3ccccc3Br)C1C2 (stereo not drawn)	/	/	.	/	/
CC(C)CCn1c(SCCc2ccccc2)nc2c1c(=O)[nH]c(=O)n2C	74.7	.	.	.	.
CCOc1cc(N2CCOCC2)c(OCC)cc1NC(=O)CN1C(=O)NC2(CCCCC2)C1=O	/	.	.	.	/
Cc1ccc(-n2nnnc2SCC(=O)Nc2ccc3c(c2)OCCO3)cc1C	.	.	.	.	.
O=C(Nc1ccc(Cl)cc1)Nc1nnc(-c2ccncc2)s1	87	/	.	/	.
CC(=O)c1cccc(-c2ccc3c(=O)[nH]c(Nc4ccccc4)cc3c2)c1	/	.	31	.	85
Cc1nn(C)c(Oc2ccccc2)c1CCNC(=O)CCl	.	.	.	.	28
O=C(Cn1c(C2CC2)nc2ccccc2c1=O)Nc1ccc(Br)cc1	84	.	.	.	.
CC(=NNC(=O)c1ccncc1)C12CC3CC(CC(C3)C1)C2	/	/	.	/	/
CC1(C)N=C(SCC(=O)Nc2ccc(Cl)cc2)C(c2ccc(Cl)cc2)=N1	72	.	.	.	.
Cc1cc([N+](=O)[O-])nn1CCCC(=O)Nc1cc(Oc2ccccc2)cc([N+](=O)[O-])c1	73.7	.	.	.	.
COc1ccc(N2CCN(S(=O)(=O)c3cnc[nH]3)CC2)cc1	.	.	.	.	17
SMILES	CHOP inhibitor	XBP1 UPR activ	UCH37 inh	CHOP UPR activ	CTSL1 counter
O=C(c1cccc2ccccc12)N1CCCCC1	/	.	.	.	.
Cc1cccc(NC(=O)Cc2nnc(NC(=O)Nc3ccccc3F)s2)c1	.	.	.	.	.
Cn1c(=O)c(C(=O)CN2CCCc3ccccc32)c(N)n(Cc2ccccc2)c1=O	77	.	.	.	.
COc1ccc(-c2cc(C(=O)NCc3ccc(Cl)cc3)no2)cc1OC	73	.	.	.	.
c1coc(-c2nnc(-c3cccs3)o2)c1	.	.	.	.	.
COc1ccc(C=NNC(=O)c2ccccc2[N+](=O)[O-])cc1COc1c(F)c(F)c(F)c(F)c1F	/	/	.	/	/
O=C(Nc1ccc(Cl)cc1)Nc1nnc(Cc2ccc([N+](=O)[O-])cc2)s1	.	.	.	.	.
CCOc1ccc(N(CC(=O)Nc2cccc(F)c2)S(=O)(=O)c2c(C)noc2C)cc1	71.5	.	.	.	.
C=CCCc1ccc(C#N)c(SCc2c(C(=O)OCC)c3cc(OC(C)=O)c(Br)cc3n2C)n1	72	.	.	.	.
